The campaign covered roughly 360,000 compounds. About 5,400 (1.5%) were called active. Many of the other results were omitted from the sample, so actives are more common in it than they were. A number with no mark means an inactive call.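 How the source made its calls: active means inhibition above a per-plate cutoff, the mean inhibition of test compounds on that plate plus 3 SD (cut at about 49% in these data); inactive means the rest.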 Where a SMILES comes first, the peptide text is derived from it. The star is where a group is joined. Bz = O=C(c1ccccc1)*

Chain of Trace amine-associated receptor 1 (Homo sapiens) (Q96RJ0 whole entry, looked up): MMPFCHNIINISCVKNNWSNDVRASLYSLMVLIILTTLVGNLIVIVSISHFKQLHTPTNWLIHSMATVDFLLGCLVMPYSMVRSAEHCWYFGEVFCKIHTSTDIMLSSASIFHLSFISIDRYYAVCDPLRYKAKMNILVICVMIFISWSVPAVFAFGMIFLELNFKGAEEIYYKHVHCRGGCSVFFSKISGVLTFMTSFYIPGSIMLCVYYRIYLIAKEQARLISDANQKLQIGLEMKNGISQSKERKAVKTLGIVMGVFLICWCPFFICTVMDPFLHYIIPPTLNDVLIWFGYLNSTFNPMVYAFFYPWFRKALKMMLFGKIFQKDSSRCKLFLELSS

This assay addresses Trace amine-associated receptor 1 (Homo sapiens) (UniProt Q96RJ0). The experiment in a line: human TAAR1 antagonists, primary screen, Fluo-8 calcium fluorescence, CHO RD-HGA16 cells (AID 624466).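 Further: 0% = DMSO plus EC80 beta-PEA response and 100% = DMSO alone without agonist.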 As to conditions: CHO RD-HGA16 TAAR1, Fluo-8 calcium fluorescence, antagonist; at 3 µM; hits give high values. A digest of the protocol:
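Assay system: RD-HGA16 CHO cells with stable hTAAR1 and Gα16 / Reagent: EC80 β-phenethylamine stimulus / Doses: 3 µM, single point / Timing: dye loading 75 min at 37 °C, then 30 min room temperature / Measured by: Fluo-8 intracellular calcium dye fluorescence, real-time kinetic reads / Controls: vehicle wells and EC80 agonist wells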
As to `CC(=O)N1C[C@@H](CO)[C@@H](N(C)C(=O)C(C)(C)C)C[C@H]1c1ccccc1Br`, the inhibition is -17.9%.
Then `C=C1C(=O)OC2C1CCC(C)=CCCC1(C)OC21` (stereo not drawn), with -17.7%; and `C[C@H]1[C@H](c2ccccc2)Oc2cc(Br)ccc2S(=O)(=O)N1Cc1cccc(F)c1`, with 0.32%; and `Cn1c(=O)c2ccccc2n(CC(=O)Nc2ccc3c(c2)OCCO3)c1=O`, with -4.86%.
Then `O=C(O)C1CCCN(S(=O)(=O)c2cccc3cccnc23)C1` (stereo not drawn), with -9.13%; and `CC(NC(=O)Nc1ccccc1)c1ccccc1` (stereo not drawn), with 8.89%.
Then `Cn1c2ccccc2c(=O)c2c(=O)n(Cc3ccco3)c(COc3ccccc3)nc21`, with 62.5% (active); and `Cc1ccccc1NC(=S)NC(=O)Cc1ccc(Cl)cc1`, with 91.6% (active); and `O=C(Nn1c(-c2ccc(Cl)cc2)nc2ccccc2c1=O)c1cccnc1Cl`, with 15.6%.
For the compound `COc1ccc2sc(-c3ccc(S(C)(=O)=O)cc3)c(-c3ccc(C(N)=O)cc3)c2c1`, the inhibition was 50.5% (active).
For `CS(=O)(=O)N1CCc2cc(C(=O)Nc3ccccc3Br)ccc21` the value was 23.9%; for `CCC(=O)Nc1c(S(=O)(=O)c2ccccc2)c2nc3ccccc3nc2n1Cc1ccccc1`, -31.1%.
Then `CCCNC(=O)C1CC(=O)N(c2ccc(OCC(=O)Nc3cccc(C)c3C)cc2)C1` (stereo not drawn), with -17.9%; and `CN(C)S(=O)(=O)c1cccc(NC(=O)COc2ccc3ccccc3c2)c1`, with 30.8%; and `COc1ccc(CN(C)C(=O)Cc2ccsc2)c(OC)c1OC`, with -26.8%.
`CC(=O)N1CCc2cc(S(=O)(=O)NC3CCCCC3)ccc21`: the inhibition was 6.97%.
For the compound `O=S1(=O)CC(N2CCN(Cc3ccccc3F)CC2)CN1Cc1cn(Cc2ccccc2)nn1` (stereo not drawn), the inhibition is -11.1%.
For `CC(=O)N1Cc2cc(C(=O)NCc3cccc(F)c3)nc(-c3cccc(C4=CCCC4)c3)c2[C@H]1CCO`, the inhibition was -5.18%.
Then `CSc1ccc(C#N)cc1NC(=O)c1cccc(Cl)c1`, with -1.36%; and `CCOC(=O)N1CCN(C(=O)C[C@@H]2C[C@@]3(C(=O)OC)CCCCC=C3N(CCC3=CCCCC3)C2=O)CC1`, with 16.7%.
For `C/C(=N\Nc1ncc(Cl)cc1Cl)c1ccc(S(=O)(=O)NCc2ccco2)cc1` the value was 49.3% (active); for `COc1cccc(CCNC(=O)COc2cccc3c2OC(C)(C)C3)c1`, 3.3%.
For `CC(=O)Nc1ccc(NC(=O)CCN2C(=O)C3CC=CCC3C2=O)cc1` (stereo not drawn) the value was -7.1%; for `O=C(NCCC1=CCCCC1)c1ccc(-n2cncn2)cc1`, -0.95%.
As to `NS(=O)(=O)c1ccc(CCNC(=O)c2ccc(Cl)c(S(=O)(=O)N3CCCCCC3)c2)cc1`, the inhibition was 48.9% (active).
For `COc1ccc(OC)c(CN2C(=O)CCC2(C)c2nnnn2Cc2ccccc2)c1` (stereo not drawn) the value was -20.4%; for `COc1ccc(-c2cc(C(=O)N(C)CC(=O)Nc3ccccc3Cl)c3ccccc3n2)cc1OC`, 73.2% (active).
For `Cc1cc(/C=N/NC(=O)CC2(C)OCCO2)c(C)n1-c1ccc(Cl)c(Cl)c1` the value was -4.93%.
For `CCOc1ccc(CNC(=O)CCC(=O)N2CCSc3ccccc32)cc1` the value was -0.53%; for `CCCOc1ccc(F)cc1-c1cc(C(=O)Nc2ccc(F)c(Cl)c2)[nH]n1`, 38.5%; for `c1ccc2c(c1)CCc1snnc1-2`, -2.49%.
For the compound `O=C(OCC(=O)N(CCc1ccccc1)Cc1ccccc1)c1ccccc1[N+](=O)[O-]`, the inhibition was 71.1% (active).
Turning to `Cc1ccc([C@@H]2CC=C(C(=O)O)[C@H](c3cccc(Cl)c3)N2S(=O)(=O)c2ccc(C)cc2)cc1`, the inhibition was 29.7%.
For `CCOc1cc(N2CCOCC2)c(OCC)cc1NC(=O)COc1cccc2cccnc12` the value was 56.4% (active).
Then `CCC(C)(C)NC(=O)c1cc([N+](=O)[O-])ccc1N1CCCCC1`, with -10.4%.
For `COc1ccc(C(=O)Nc2cccc(NC(=O)c3ccc(OC)cc3OC)n2)c(OC)c1` the value was 64.8% (active).
With `C=CC[C@@H](CC(=O)N[C@H](CO)Cc1ccccc1)C(=O)N[C@@H](COC(=O)[C@@H](CC=C)Cc1ccc(F)cc1)Cc1c[nH]c2ccccc12`, the inhibition is 9.92%.
For the compound `Cc1ccccc1CN1C(=O)CSCC1(C)C(=O)Nc1c(C)cccc1C` (stereo not drawn), the inhibition was -0.37%.
Take `COCCNC(=O)CCCN1C(=O)c2ccccc2Sc2ncccc21`: the inhibition is -9.71%.
For `Cc1cc(C)cc(N(CC(=O)NCC2CCCO2)S(=O)(=O)c2c(C)noc2C)c1` (stereo not drawn) the value was -14.5%; for `O=C(NCCN1C(=O)S/C(=C\c2cccnc2)C1=O)c1cccc(OC(F)F)c1`, 7.53%; for `COC(=O)C(C(=O)OC)c1ccccc1NS(=O)(=O)c1cccc2ccccc12`, -21.2%.
Turning to `COc1ccc(CNC(=O)[C@H](Cc2c[nH]c3ccccc23)NC(C)=O)cc1OC`, the inhibition is -1.22%.
For `O=C(NC(Cc1ccccc1)C(=O)N1CCCC1C(=O)O)c1ccccc1` (stereo not drawn) (Bz-Phe-Pro-OH; configuration not given here), the inhibition is -24.6%.
Then `CCOC(=O)c1cc2c(ccn2C)n1CC(=O)N1CCC(C)CC1`, with -7.37%.
For the compound `O=C(COC(=O)Cn1cnc2ccccc2c1=O)NCC12CC3CC(CC(C3)C1)C2`, the inhibition was -9.23%.
For `O=C(C(=O)N1CCC(CNC(=O)c2cccnc2Cl)CC1)c1cccs1` the value was -12.2%; for `COc1ccccc1CCn1cnc(-c2ccccc2)c1C(C)C`, 20%; for `S=c1nc2ccccc2c2nc(-c3cccnc3)[nH]n12`, 5.39%.
Then `CC(C)(C)c1ccc(CN2C(=O)c3ccccc3S2(=O)=O)cc1`, with 8.91%.
As for `CN(c1ccccc1)S(=O)(=O)c1cc(C(=O)Nc2nc3ccccc3[nH]2)ccc1Cl`, the inhibition is 59% (active).
For `Cc1ccc(N)cc1CN1CCN(c2ncc(Cc3ccccc3)cn2)CC1` the value was -11.9%; for `COc1ccc(S(=O)(=O)N2CCCCCC2)cc1C(=O)N(C)Cc1cccc(OC)c1OC`, 3.09%.
Then `CCc1cccc2c3c([nH]c12)C(CC)(CC(=O)O)OCC3` (stereo not drawn), with -11.8%.
Then `Cc1cc(Cl)c(S(=O)(=O)NCc2cccnc2)cc1OCC(N)=O`, with -0.54%; and `O=C(NN=Cc1ccc2c(c1)CCC2)c1ccccc1O`, with 10.7%.
Consider `Cn1c(C(=O)NCCc2ccsc2)cc2c(=O)n(C)c3ccccc3c21`, for which the inhibition is 57.4% (active).
With `COc1cccc(N2CCN(C(=O)Nc3ccc4c(c3)NC(=O)CO4)CC2)c1`, the inhibition was 11.5%.
On to `O=C(N[C@H]1CC[C@H](CC(=O)N2CCCCC2)O[C@@H]1CO)c1cccc(F)c1`, for which the inhibition is 4.76%.
For `O=C(CCS(=O)(=O)Cc1ccccc1)Nc1ccc2c(c1)OCCO2` the value was -13.2%; for `CCOC(=O)N1CCN(C(=O)C[C@@H]2C[C@@]3(C(=O)OC)CC(C)(C)CC=C3N(Cc3ccco3)C2=O)CC1`, -19%.
For `CCOc1ccccc1CN1CCN(C2CCC2)CC1CCO` (stereo not drawn) the value was 6.95%; for `FC(F)(F)c1cccc(-c2nc3ccccc3n2C(c2ccccc2)c2nc3ccccc3[nH]2)c1` (stereo not drawn), 18.4%.
Turning to `Cc1cccc(OCC(O)Cn2c(=N)n(CCN3CCOCC3)c3ccccc32)c1` (stereo not drawn), the inhibition is -7.65%.
For `Cc1cc(NCCc2c[nH]c3ccccc23)ccc1Oc1cccnc1` the value was 21.6%.
Then `C[C@H](O)[C@@H]1C(=O)N2CCc3c([nH]c4c(-c5ccc6c(c5)OCO6)cccc34)[C@@H]2C[C@@H]1N(C)C(=O)c1ccco1`, with 60.8% (active).
With `Cc1nc2c(OCc3ccc(Cl)cc3Cl)cccn2c1N(C)CC1CC1`, the inhibition is 16.7%.
For `CC(C)n1ncc2c(C(=O)Nc3ccc(CC#N)cc3)cc(C3CC3)nc21` the value was 35.5%; for `CC12CCC(=O)N1C(C(=O)NCCN1C(=O)S/C(=C\c3ccccc3F)C1=O)CS2` (stereo not drawn), -27.9%; for `Cc1nc2ccccc2n1C(=O)N1CCOCC1`, 12.8%.
Turning to `O=C1c2ccccc2C(Nc2ccc3c(c2)OCCO3)N1Cc1ccco1` (stereo not drawn), the inhibition is 60.2% (active).
Then `Cc1cc(Cl)ccc1OCCCC(=O)NCc1ccccn1`, with 2.84%; and `Cc1ccc(NC(=O)COC(=O)C2CC2)cc1S(=O)(=O)N1CCOCC1`, with -10.1%; and `NC(Cc1ccccc1)c1csc(Nc2cc(Oc3ccccc3)ncn2)n1` (stereo not drawn), with 49.7% (active).
Then `CC(C)c1c(C(=O)N/N=C/c2ccccc2C(=O)O)nnn1-c1nonc1N`, with -11.8%.
Then `c1ccc(Nc2nc(N3CCOCC3)c3ccccc3n2)cc1`, with 74.1% (active); and `O=C1NC[C@H](CCCCN2C[C@H](Cc3ccc(O)cc3)N(CCc3ccccc3)C(=O)C2=O)N(CCc2ccccc2)C1=O`, with 5.71%; and `C#CCOc1ccc(/C=C2/C(=O)ON=C2C)cc1OCC`, with 12.6%.
Turning to `COc1ccc(C(=O)Nc2cccc(/C=C(/CCC(=O)O)c3nc4ccccc4s3)c2)cc1`, the inhibition was 57.2% (active).
Then `COc1ccc(-c2nc3ccccc3n2CCC(C)C)cc1OC`, with 19.6%; and `O=C(Nc1nnc(SCc2c(Cl)cccc2Cl)s1)c1cccc([N+](=O)[O-])c1`, with -16.3%.
Then `Cc1ccc(OCCC(=O)OCC(=O)N2c3ccccc3NC(=O)C2(C)C)cc1`, with 50.6% (active).
Then `CC(=O)Nc1ccc(NC(=O)CS(=O)(=O)c2cn(CC(=O)N3CCCCC3)c3ccccc23)cc1`, with -35.2%.

As a reminder, the inhibition is the drop in the measured response relative to a control, in per cent.

Source of the values: PubChem BioAssay AID624466 (The Scripps Research Institute Molecular Screening Center, 2012).
